Rows were chosen to be rich in hits. Some 2.6% of all compounds tested hit in one or more screens of this group.
EP2 modulator: EP2 receptor (human) modulation; P43116; EP2-expressing cells, cAMP HTRF FRET, PGE2 co-stimulation; induction, % at 25 µM; hit rate 0.83% among 260,000; AID 940;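 active = compounds whose cAMP rise, as percent of the full-agonist control response, exceeds 60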;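 note: rat C6 glioma line stably carrying human EP2 under a CMV promoter; the protocol text gives 20 µM as final concentration; 100% = response of wells given 1 µM PGE2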
MC4R barr agon: activates human MC4R beta-arrestin recruitment; P32245; U2OS MC4R beta-arrestin complementation, luminescence; percent of melanotan II response, DMSO zero; hit rate 0.98% among 360,000; activation, % at 8.9 µM; AID 540308;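 active = activation above a per-plate cutoff, the mean activation of sample wells on that plate plus 3 SD, cut at about 8% in these data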
MC4R antagonist: human MC4R antagonism in cAMP assay; P32245; MC4R-expressing cells, MTII-stimulated cAMP, LANCE TR-FRET; inhibition, % at 6.5 µM; hit rate 0.48% among 360,000; AID 540295;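 active = inhibition above its plate's cutoff, the mean of tested wells on that plate plus 3 SD, cut at about 29% in these data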;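 note: 0% = Melanotan II alone and 100% = Melanotan II plus saturating MCL0020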
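System: U2OS cells stably expressing human melanocortin 4 receptor (MC4R). Reagent: Melanotan II challenge after compound preincubation. Doses: 6.5 µM. Times: 30-min compound, 1-h challenge, 1-h detection, room temperature. Measured by: TR-FRET with Eu-cAMP and labeled anti-cAMP, 671 nm. Replicates: singlicate.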
Granule exo inh: blocks lytic granule exocytosis | TALL-104 LAMP-1 surface exposure, flow cytometry; cells stimulated with thapsigargin and PMA | inhibition, % at 10 µM | hit rate 0.66% among 360,000 | AID 651702;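 active = inhibition above about 55%, limit read from the data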
T cell HTS: modulates CD8 T cell binding to vesicles. 2C CD8+ T cell-vesicle binding, flow cytometry; active compounds read low. response (vesicle binding), % at 7 µM. hit rate 0.068% among 330,000. AID 2052;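 active = response, share of CD8 T cells binding vesicles, and their 90th percentile fluorescence all below set limits, cut at about 80% in these data, passing the limit was not always enough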;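 note: values below 100% mean blocked vesicle binding to the CD8+ T cells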
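Incubation: binding step 1.5 h, 37 °C, antibody labelling 20 min, ice; system: murine 2C transgenic CD8+ T lymphocytes; technique: cytometric PE anti-B7-1 and Alexa647 anti-CD8 signals after 1% paraformaldehyde fixation; also added: QL9-charged Drosophila Ld/ICAM-1/B7-1 vesicles; control set: naked versus QL9-loaded vesicles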
PGE2 EP2 inh: blocks the human prostaglandin E2 receptor EP2 | P43116 | AID 1422 | inhibition, % at 25 µM | C6 glioma cells expressing human EP2, cAMP TR-FRET; cells stimulated with saturating PGE2 | hit rate 0.52% among 260,000;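 active = percent inhibition above 40 after rounding to a whole number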;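 note: rat C6 glioma host cells with rolipram phosphodiesterase inhibitor present; the protocol text gives 20 µM as final concentration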
MC4R barr conf: human MC4R beta-arrestin agonism confirmation | shares compounds with MC4R barr agon | U2OS MC4R beta-arrestin recruitment, luminescence; scaled DMSO 0%, Melanotan II 100% | activation, % at 8.9 µM | hit rate 31% among 2,400 | AID 602192;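 active = mean activation across replicates above the hit cutoff set in the earlier primary screen, cut at about 8% in these data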
MOR-DOR barr ag: counter-screen for MC4R agonists: agonists of mu-delta opioid heterodimer; hit rate 5.8% among 2,400; shares compounds with MC4R barr agon; activation, % at 9.2 µM; U2OS PathHunter beta-arrestin, beta-gal luminescence; percent of deltorphin B response, DMSO zero;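 active = mean activation across replicates exceeds the hit threshold derived in the earlier primary screen, cut at about 18% in these data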;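 note: 100% = deltorphin B at 0.9 µM final and 0% = DMSO alone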
Target sequence (P35372 whole entry, looked up): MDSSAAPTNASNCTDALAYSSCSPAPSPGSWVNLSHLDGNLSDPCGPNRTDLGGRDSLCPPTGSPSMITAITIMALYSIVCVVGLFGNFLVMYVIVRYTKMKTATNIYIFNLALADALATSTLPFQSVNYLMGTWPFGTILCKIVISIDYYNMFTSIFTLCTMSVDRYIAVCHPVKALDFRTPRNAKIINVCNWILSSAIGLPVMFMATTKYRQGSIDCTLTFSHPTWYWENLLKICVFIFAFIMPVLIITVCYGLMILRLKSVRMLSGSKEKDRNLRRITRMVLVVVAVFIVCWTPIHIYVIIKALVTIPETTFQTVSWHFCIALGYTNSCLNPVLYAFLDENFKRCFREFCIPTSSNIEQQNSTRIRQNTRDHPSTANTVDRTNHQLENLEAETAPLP
Target sequence (P41143 whole entry, looked up): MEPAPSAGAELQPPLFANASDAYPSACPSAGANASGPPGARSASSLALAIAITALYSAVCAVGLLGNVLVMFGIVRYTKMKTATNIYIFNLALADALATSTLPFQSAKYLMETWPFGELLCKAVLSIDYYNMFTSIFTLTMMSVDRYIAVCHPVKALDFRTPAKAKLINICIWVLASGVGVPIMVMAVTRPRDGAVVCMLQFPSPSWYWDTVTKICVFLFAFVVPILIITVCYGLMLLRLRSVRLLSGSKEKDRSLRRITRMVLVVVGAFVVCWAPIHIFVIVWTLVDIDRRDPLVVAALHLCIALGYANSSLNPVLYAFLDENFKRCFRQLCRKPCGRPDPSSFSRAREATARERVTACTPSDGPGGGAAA
* = called active by the depositor; ! = not active in a repeat.

Results for COc1ccc(NC(=O)Cc2c(SC)c3ccccc3n2Cc2ccccc2)cc1 ?
EP2 modulator: 23; MC4R barr agon: 24*; MC4R antagonist: 9; Granule exo inh: -3; T cell HTS: 280; PGE2 EP2 inh: 4; MC4R barr conf: 2; MOR-DOR barr ag: 10

What do the screens show for `CCc1ccc(OCc2nnc(SCC(=O)N3CCN(c4ccccc4)CC3)o2)cc1`?
EP2 modulator: 33; MC4R barr agon: 17*; MC4R antagonist: 9; Granule exo inh: -1; T cell HTS: 258; PGE2 EP2 inh: 4; MC4R barr conf: 6; MOR-DOR barr ag: 20*

What do the screens show for `Cc1cc(C)c2c(N)c(C(=O)Nc3ccccc3Br)sc2n1`?
MC4R barr agon: 10.0*; MC4R antagonist: -1; Granule exo inh: 6; T cell HTS: 232; MC4R barr conf: 0; MOR-DOR barr ag: 5

How did Cc1cc(-c2ccc(Br)cc2)n[nH]1 do in these assays?
EP2 modulator: -3; MC4R barr agon: -3; MC4R antagonist: 3; Granule exo inh: -8; T cell HTS: 322; PGE2 EP2 inh: 7

How did O=C(c1ccncc1)N1CCC(n2nnc3cccnc32)CC1 do in these assays?
EP2 modulator: -49

How did CCOC(=O)c1ccc(-c2ccc(/C=C(\C#N)C(=O)NCc3cccs3)o2)cc1 do in these assays?
EP2 modulator: 14; MC4R barr agon: 39*; MC4R antagonist: -19; Granule exo inh: -7; T cell HTS: 516; PGE2 EP2 inh: 4; MC4R barr conf: 27*; MOR-DOR barr ag: 6

What do the screens show for `COC(=O)COc1ccc2oc(=O)cc(-c3cc4ccccc4o3)c2c1`?
MC4R barr agon: 16*; MC4R antagonist: -11; Granule exo inh: 5; T cell HTS: 240; MC4R barr conf: 5; MOR-DOR barr ag: 3

How did O=C(Nc1ccccc1F)c1ccc(CN2CCc3ccccc3C2)cc1 do in these assays?
MC4R barr agon: 1; MC4R antagonist: 0; Granule exo inh: -10; T cell HTS: 224

How did O=C(O)CCCCCN1C(=O)/C(=C\c2cn(-c3ccccc3)nc2-c2cccs2)SC1=S do in these assays?
EP2 modulator: 53; MC4R barr agon: 26*; MC4R antagonist: 16; Granule exo inh: 2; T cell HTS: 140; PGE2 EP2 inh: 4; MC4R barr conf: 10.0*; MOR-DOR barr ag: 3

Results for CCc1ccc(OCCNC(=O)OCc2ccccc2)cc1 ?
EP2 modulator: 11; MC4R barr agon: 10.0*; MC4R antagonist: -8; Granule exo inh: 2; T cell HTS: 631; PGE2 EP2 inh: 8; MC4R barr conf: 2; MOR-DOR barr ag: 4

How did Cc1ccc(C(=O)N/C(N)=N/c2nc3ccccc3o2)cc1 do in these assays?
EP2 modulator: 20; MC4R barr agon: 16*; MC4R antagonist: -4; Granule exo inh: -7; T cell HTS: 278; PGE2 EP2 inh: 9; MC4R barr conf: 4; MOR-DOR barr ag: 2

How did O=C(N/N=C1/CC(c2ccccc2)Oc2ccccc21)C1CC1 (stereo not drawn) do in these assays?
EP2 modulator: -11; MC4R barr agon: 9.6*; MC4R antagonist: 10; Granule exo inh: -20; T cell HTS: 210; PGE2 EP2 inh: 2; MC4R barr conf: 8.7*; MOR-DOR barr ag: 9

Results for COc1cc(/C=C/C(=O)OCC(=O)N2CCCc3ccccc32)ccc1O ?
MC4R barr agon: -1; MC4R antagonist: 3; Granule exo inh: 4; T cell HTS: 678

Results for C=CCNC(=O)c1ccccc1NC(=O)c1ccc(Cl)c(S(=O)(=O)Nc2ccccc2)c1 ?
EP2 modulator: -16; MC4R barr agon: 0; MC4R antagonist: 5; Granule exo inh: 16; T cell HTS: 411; PGE2 EP2 inh: 5

How did COc1ccccc1C1C2=C(CC(C)(C)CC2=O)Nc2nnnn21 (stereo not drawn) do in these assays?
EP2 modulator: 9; MC4R barr agon: 0; MC4R antagonist: 2; Granule exo inh: -3; T cell HTS: 239; PGE2 EP2 inh: 6

Results for COc1ccc(Cl)cc1NC(=O)C1Cc2ccccc2CN1S(C)(=O)=O (stereo not drawn) ?
MC4R barr agon: 1; MC4R antagonist: 4; Granule exo inh: -5; T cell HTS: inactive

What do the screens show for `COc1cc(/C=C2/C(=N)N3C=CSC3=NC2=O)ccc1OCCCOc1ccccc1C`?
EP2 modulator: -26; MC4R barr agon: 17*; MC4R antagonist: -29; Granule exo inh: -2; T cell HTS: 343; PGE2 EP2 inh: 18; MC4R barr conf: 12*; MOR-DOR barr ag: 11

What do the screens show for `CSc1ccccc1NC(=O)C1CC(c2ccccc2O)=NO1` (stereo not drawn)?
EP2 modulator: -3; MC4R barr agon: 1; MC4R antagonist: 3; Granule exo inh: -2; T cell HTS: 248; PGE2 EP2 inh: 9

How did O=C(NCc1ccc(-c2nc3ccccc3s2)cc1)c1ccco1 do in these assays?
EP2 modulator: -96; MC4R barr agon: -1; MC4R antagonist: 0; Granule exo inh: 9; T cell HTS: 194; PGE2 EP2 inh: 10

Results for CC(=O)Nc1cc(-c2ccc(F)cc2)cn2c(-c3ccc(F)c(Cl)c3)cnc12 ?
MC4R barr agon: 19*; MC4R antagonist: 17; Granule exo inh: 1; MC4R barr conf: 18*; MOR-DOR barr ag: 5

How did NC(=O)CC(NC(=O)c1ccccc1)c1ccc(NCCc2cccc(F)c2)c([N+](=O)[O-])c1 (stereo not drawn) do in these assays?
EP2 modulator: -9; MC4R barr agon: -1; MC4R antagonist: 5; Granule exo inh: -3; T cell HTS: 574; PGE2 EP2 inh: 22

What do the screens show for `O=C(NCC1OCCc2ccccc21)c1cc(COc2ccc(F)cc2Cl)on1` (stereo not drawn)?
EP2 modulator: -35; MC4R barr agon: 15*; MC4R antagonist: -1; Granule exo inh: 2; T cell HTS: 164; PGE2 EP2 inh: 3; MC4R barr conf: 6; MOR-DOR barr ag: 7

Results for C/C(=N/OCO/N=C(\C)c1ccccc1F)c1ccccc1F ?
EP2 modulator: 21; MC4R barr agon: 9.6*; MC4R antagonist: 2; Granule exo inh: -2; T cell HTS: 296; PGE2 EP2 inh: 5; MC4R barr conf: -1; MOR-DOR barr ag: 4

Results for COc1ccc2cc(CN(Cc3nnnn3Cc3ccco3)C3CCCCC3)c(=O)[nH]c2c1 ?
EP2 modulator: -58; PGE2 EP2 inh: 8

Screening data (PubChem)
